High-throughput results deposited in PubChem by several laboratories.
MrgX1 antag – blocks BAM8-22 activation of human MrgX1 receptor; Q96LB2; MRGX1-HEK293 calcium flux, Fluo-4, BAM8-22 antagonism; active compounds read low; B-score at 10 µM; 310,000 tested, 1.3% active;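 active = calcium-response B-score plate-corrected more than 3 library SD below zero, starting fluorescence within 5 deviations, no agonist response on first addition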;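 note: peak minus trough fluorescence over baseline after final BAM8-22 challenge near maximal dose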
Target sequence (Q96LB2 whole entry, looked up): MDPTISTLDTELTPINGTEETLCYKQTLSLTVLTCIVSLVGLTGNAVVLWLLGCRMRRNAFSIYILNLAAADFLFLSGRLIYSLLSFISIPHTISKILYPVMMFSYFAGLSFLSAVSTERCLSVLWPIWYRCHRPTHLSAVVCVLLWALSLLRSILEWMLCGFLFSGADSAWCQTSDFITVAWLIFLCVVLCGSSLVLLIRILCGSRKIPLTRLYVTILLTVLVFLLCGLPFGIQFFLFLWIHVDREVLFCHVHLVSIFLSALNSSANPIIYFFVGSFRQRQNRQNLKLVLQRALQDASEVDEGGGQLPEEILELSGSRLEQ
MrgX1 agonist – activates human MrgX1 receptor signaling. B-score at 10 µM. 310,000 tested, 0.44% active. MrgX1-HEK293 cells, Fluo-4 calcium fluorescence, agonist mode; active compounds read high;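 active = calcium response B-score plate-corrected fluorescence ratio at least 3 library SD, with starting fluorescence B-score inside 5 SD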
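Assay system: MrgX1-expressing HEK293 cells / Amount: fifteen thousand cells per well / Doses: test compound in the initial addition of three / Timing: cells plated overnight, dye loaded 0.5 h 37 °C, 0.5 h room temperature / Technique: kinetic calcium dye fluorescence, Fluo-4 NW / Control set: positive and negative controls per plate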
MrgX1 allo act – allosterically activates human MrgX1 receptor signaling | AID 588675 | B-score at 10 µM | Q96LB2 | 310,000 tested, 0.63% active | MrgX1-HEK293, Fluo-4 calcium flux, FDSS; active compounds read high;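 active = plate-corrected calcium response at least 3 library SD above typical, normal starting fluorescence, not activating the receptor alone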;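 note: compound read alongside a low EC10 to EC30 dose of BAM8-22 agonist; peak minus trough fluorescence over baseline measured at the second addition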
RGS4 act – potentiators or activators of RGS4 | B-score at 10 µM | 310,000 tested, 0.92% active | HEK293 M3R/inducible RGS4, carbachol calcium flux Fluo4; active compounds read low;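 active = B-score of the integrated calcium signal more than 4 SD below the library mean, with starting fluorescence not abnormally high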;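 note: negative B-score means reduced calcium response which marks RGS4 activation or potentiation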
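Material: Inducible-RGS4 HEK293 cells carrying M3 receptor; also added: carbachol at ECmax as muscarinic agonist stimulus; incubation: compound preincubation 20 min at room temperature before agonist; signal: Fluo4-AM (2 µM) calcium-flux fluorescence, kinetic read; measure: integrated calcium ratio converted to B score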
RGS4 inh – human RGS4 inhibition; P49798; HEK293 M3R/RGS4 inducible, Fluo-4 calcium flux; active compounds read high; triggered by carbachol at its EC20; B-score at 10 µM; 310,000 tested, 0.45% active;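 active = B-score, a plate-corrected calcium signal, over three deviations above library mean, with baseline fluorescence within five deviations of library mean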;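 note: RGS4 expression induced by doxycycline in cells with stable M3 receptor; B-score is computed from the integrated fluorescence ratio over baseline after carbachol; higher B-score means a larger calcium signal and so more RGS4 inhibition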
Target sequence (P49798 whole entry, looked up): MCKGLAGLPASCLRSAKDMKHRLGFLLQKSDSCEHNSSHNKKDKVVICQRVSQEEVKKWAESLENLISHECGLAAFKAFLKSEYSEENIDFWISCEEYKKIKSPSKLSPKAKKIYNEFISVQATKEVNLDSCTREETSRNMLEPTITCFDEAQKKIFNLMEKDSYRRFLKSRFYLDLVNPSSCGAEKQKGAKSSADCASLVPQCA
Hep lipid drop – hepatic lipid droplet formation modulation; 240,000 tested, 0.4% active; AML12 mouse hepatocytes, oleate lipid droplets, BODIPY imaging; inhibition, % at 6.5 µM;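 active = lipid droplet intensity inhibited by at least 50%, with more than 500 cells counted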
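Assay system: AML12 hepatocytes (mouse) / Also added: 100 µM oleic acid challenge / Times: overnight treatment with compound plus oleate / Detection: high-content imaging of BODIPY-stained droplets and DAPI nuclei / Evaluation: % inhibition of lipid droplet signal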
RGS4 act valid – RGS4 activation, validation assay | AID 602282 | HEK293 M3R/RGS4 inducible, carbachol calcium flux Fluo4 | shares compounds with RGS4 act | inhibition, % at 10 µM | 1,100 tested, 89% active;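 active = inhibition above 3 SD of the buffer control wells, cut at about 41% in these data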;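 note: signal is the integrated peak-minus-minimum Fluo4 fluorescence over baseline ratio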
M3R Ca counter – counter-screen for RGS4 activators: effect in non-induced cells | shares compounds with RGS4 act | 1,100 tested, 82% active | inhibition, % at 10 µM | HEK293 M3R non-induced RGS4, Fluo4 calcium flux; after carbachol challenge at its EC90;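 active = inhibition exceeding 3 SD of buffer-only control wells, cut at about 26% in these data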;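 note: percent drop in integrated peak-minus-baseline over baseline Fluo4 ratio after carbachol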
An asterisk follows results filed as active; i = inactive; . = not tested or not shown. Shown are actives, neighbours in structure and some others; about 3.8% of the full set was active somewhere.

SMILES | MrgX1 antag | MrgX1 agonist | MrgX1 allo act | RGS4 act | RGS4 inh | Hep lipid drop | RGS4 act valid | M3R Ca counter
CN(C)CC[C@@H](c1ccc(Cl)cc1)c1ccccn1 | i | i | i | -13* | i | . | 57* | 0
CN(C)CCN(C(=O)c1ccc(C(=O)c2ccccc2)cc1)c1nc2cc3c(cc2s1)OCCO3 | i | i | i | -9.1* | i | -1 | 90* | 74*
O=C(OCC(=O)N1CCN(C(=O)c2ccco2)CC1)c1cc(-c2ccc(Cl)c(Cl)c2Cl)nc2ccccc12 | i | i | i | i | i | -13 | . | .
COc1ccc(N2C(=O)CSC23C(=O)N2CCCc4cccc3c42)cc1 (configuration not stated) | i | i | i | -8.3* | i | . | 92* | 89*
O=C(CN(Cc1ccc(F)cc1)C(=O)CNS(=O)(=O)c1ccccc1)NCC1CCCO1 (configuration not stated) | i | i | i | i | i | 0 | . | .
O=C(NCCCN=C1NS(=O)(=O)c2ccccc21)c1ccc(Cl)cc1 | i | i | i | i | i | 11 | . | .
CC(C)CNCC(=O)N1c2ccccc2Sc2ccccc21 | i | i | i | -8* | i | . | 86* | 50*
Cc1cc(S(=O)(=O)NCCC2=CCCCC2)ccc1Br | i | i | i | -9.6* | i | . | 92* | 83*
CCOc1ccc(S(=O)(=O)Nc2ncn[nH]2)cc1 | i | i | i | i | i | -2 | . | .
CC1CC(OC(=O)CN2CCCCC2)CC(C)(C)C1 (configuration not stated) | i | i | i | i | i | 0 | . | .
C=CCN(CC(=O)O)S(=O)(=O)c1ccccc1C(F)(F)F | i | i | i | i | i | 3 | . | .
CN(c1ccccc1)S(=O)(=O)c1cccc(C(=O)NCCc2c[nH]c3ccccc23)c1 | i | i | i | -9.2* | i | . | 74* | 48*
Cc1ccc(C(=O)CC(Nc2ccc(F)cc2)c2ccccc2)cc1 (configuration not stated) | i | i | i | i | i | 11 | . | .
CS(=O)(=O)N(CC(=O)NCc1ccccc1Cl)c1cccc([N+](=O)[O-])c1 | i | i | i | i | i | 3 | . | .
CCOc1ccc(CCNC(=O)C2CCN(S(=O)(=O)N3CCOCC3)CC2)cc1OCC | i | i | i | i | i | . | . | .
CCn1c(SCC(=O)Nc2oc(-c3ccccc3)c(-c3ccccc3)c2C#N)nnc1-c1cc(OC)cc(OC)c1 | i | i | i | i | i | 4 | . | .
CCOC(=O)N1CCC(N2CCN(C3CCCC3)C(CCO)C2)CC1 (configuration not stated) | i | i | i | -10* | i | -2 | 89* | 59*
COc1ccc(Cl)cc1C(=O)NCC(c1ccco1)N(C)C (configuration not stated) | i | i | i | i | i | -24 | . | .
CCCCNC(=O)c1ccc(NS(=O)(=O)c2ccc3[nH]c(=O)[nH]c3c2)cc1 | i | i | i | i | i | 4 | . | .
CC(C)(C)c1cc(NS(=O)(=O)c2ccc(Br)s2)no1 | i | i | i | i | i | -2 | . | .
Cc1cccc(C(=O)CC(=O)c2cc(Cl)ccc2O)c1 | i | i | i | i | i | 9 | . | .
COCCNC(=O)CCC1CCN(Cc2cccc(Oc3ccccc3)c2)CC1 | i | i | i | i | i | -1 | . | .
CCc1ccc(/C=c2\s/c(=C\C(=O)C(C)(C)C)[nH]c2=O)cc1 | i | i | i | i | i | 50 | . | .
Cc1cc2c(cc1C)NC(c1c(C)n(C)n(-c3ccccc3)c1=O)C1=C(CC(C)(C)CC1=O)N2 (configuration not stated) | i | i | i | -11* | i | -4 | 71* | 62*
CCc1cccc(N(C(=O)c2csnn2)C(C(=O)NC(C)(C)C)c2ccncc2)c1 (configuration not stated) | i | i | i | i | i | -1 | . | .
SMILES | MrgX1 antag | MrgX1 agonist | MrgX1 allo act | RGS4 act | RGS4 inh | Hep lipid drop | RGS4 act valid | M3R Ca counter
COC(=O)c1ccc(-c2noc(CN3CCCCC3c3nccn3C)n2)cc1 (configuration not stated) | i | i | i | -10* | i | -15 | 91* | 68*
Cc1cc(Br)ccc1OCC(=O)NNC(=O)c1cnccn1 | i | i | i | i | i | 18 | . | .
CCOC(=O)c1c(-c2ccccc2)csc1NC(=O)CSc1nnc(C)s1 | i | i | i | i | i | -11 | . | .
CC(C)Oc1cccc(C(=O)NC(=S)Nc2ccc(N3CCN(C)CC3)cc2)c1 | i | i | i | -11* | i | -9 | 92* | 93*
CC1=NNC(=O)/C1=C\c1cn(-c2ccccc2)nc1-c1ccccc1 | i | i | i | -11* | i | 12 | 70* | 34*
C=CCOc1ccc(/C=C2/C(=N)N3N=C(CC(=O)N4CCCC4)SC3=NC2=O)cc1OC | i | i | i | i | i | -38 | . | .
Cc1ccc(CCC(=O)NCc2ccccc2)o1 | i | i | i | -7.8* | i | -2 | 0 | 0
Clc1ccc(Nc2ccc(NCc3ccccc3)nn2)cc1 | i | i | i | -7.6* | i | 4 | 0 | 0
COc1ccc(CCN(C)Cc2c(O)ccc3ccccc23)cc1OC | i | i | i | i | i | -3 | . | .
O=S(=O)(Nc1ccccc1)c1ccc(-c2csnn2)cc1 | i | i | i | -8.4* | i | -4 | 63* | 84*
O=C(NCCc1ccccc1)C(=O)NCC1CCCN1S(=O)(=O)c1ccccc1 (configuration not stated) | i | i | i | -9.6* | i | . | 68* | 26*
COc1cccc(NC(=O)c2cc3ccccc3oc2=O)c1 | i | i | i | i | i | 1 | . | .
S=C(NCc1ccco1)N1CCN(C(c2ccccc2)c2ccccc2)CC1 | i | i | i | -9.8* | i | . | 66* | 0
CC(C)CC1CCCCC1OC(=O)CN1CCCCC1 (configuration not stated) | i | i | i | -8.5* | i | -100 | 86* | 37*
CCOc1ccc(C(=O)n2cc(C(=O)OC)c3ccccc32)cc1 | i | i | i | -8.6* | i | 0 | 69* | 84*
CC(NS(=O)(=O)c1ccc(OCC(=O)NCc2ccccn2)cc1)c1ccccc1 (configuration not stated) | i | i | i | i | i | -1 | . | .
CCN(CC)CCNC(=O)c1ccc(NC(=O)c2c(C)nn(-c3ccc(F)cc3)c2Cl)cc1 | i | i | i | -9.8* | i | -14 | 92* | 88*
